The results in this text go back to PubChem BioAssay AID624363 (Broad Institute, 2012).

Several values for one entry are separate records, joined by “and”; a condition that tells them apart may be missing. Equal values may be shown once.

The term AC50 denotes the midpoint of the concentration-response curve, whichever way the signal moves.

This experiment concerns SK-MEL-5 TRPM1 promoter luciferase reporter, 24 h. Nature of the experiment: inhibitors of MITF-driven TRPM1 reporter, dose response, cell-based, SK-MEL-5, luciferase, dry powder, set 5 (AID 624363). In short, it runs like this: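 Assay system: SK-MEL-5 melanoma line with stable TRPM1 promoter–luciferase reporter; buffer or medium: phenol red-free DMEM, 10% FBS; compound: pin-transferred compounds; incubation: compound exposure 24 h at 37 °C, one day after plating; detection: SteadyGlo luciferase luminescence after 5 min at room temperature; control set: parthenolide 27 µM positive control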
For `CN1CCN(C2=C(NS(=O)(=O)c3cccs3)C(=O)c3ccccc3C2=O)CC1`, the AC50 was 3.51 µM.

`C=CCNC1=C(N2CCSCC2)C(=O)c2ccccc2C1=O`: the AC50 is 3.93 µM. For `CN1CCN(C2=C(NS(=O)(=O)c3ccc(Br)cc3)C(=O)c3ccccc3C2=O)CC1` the value was 7.58 µM; for `NC1=C(c2ccc(OC(F)(F)F)cc2)C(=O)c2ccccc2C1=O`, 20.4 µM. For `NC1=C(NS(=O)(=O)c2ccccc2)C(=O)c2ccccc2C1=O` the value was 4.31 µM; for `O=C(NC1=C(c2ccccc2)C(=O)c2ccccc2C1=O)c1ccco1`, 9.7 µM; for `CC(=O)NC1=C(c2cccc(Cl)c2)C(=O)c2ccccc2C1=O`, 3.67 µM. For `O=C1C(NS(=O)(=O)c2ccccc2)=C(N2CCOCC2)C(=O)c2ccccc21` the value was 19.3 µM; for `COc1ccc(S(=O)(=O)N(C(C)=O)c2ccc(OC(C)=O)c3ccccc23)cc1[N+](=O)[O-]`, 6.42 µM. With `COC1=C(NS(=O)(=O)c2ccccc2)C(=O)c2ccccc2C1=O`, the AC50 is 4.93 µM. The value for `CC(=O)N(C)C1=C(N2CCN(C)CC2)C(=O)c2ccccc2C1=O` was 0.404 µM; that for `COc1ccc(C2=C(NC(=O)c3cccc(Cl)c3)C(=O)c3ccccc3C2=O)cc1` was 11 µM; that for `CC(=O)NC1=C(c2ccc3c(c2)oc2ccccc23)C(=O)c2ccccc2C1=O` was 2.15 µM. For `CCN(CC)CCCCNC1=C(Nc2ccccc2)C(=O)c2ccccc2C1=O` the value was 4.14 µM; for `C=CCNC1=C(NCCCN2CCOCC2)C(=O)c2ccccc2C1=O`, 13.9 µM. Turning to `O=C(NC1=C(N2CCOCC2)C(=O)c2ccccc2C1=O)c1ccc(Br)cc1`, the AC50 was 12.5 µM. As to `O=C1C(NS(=O)(=O)c2ccccc2)=C(c2ccccc2)C(=O)c2ccccc21`, the AC50 is 20.5 µM. For `CCN1CCN(C2=C(NS(=O)(=O)c3ccc(Br)cc3)C(=O)c3ccccc3C2=O)CC1` the value was 8.69 µM; for `O=C(NC1=C(N2CCSCC2)C(=O)c2ccccc2C1=O)c1ccccc1`, 4.96 µM. For `CN1CCN(C2=C(NS(=O)(=O)c3ccc(Br)s3)C(=O)c3ccccc3C2=O)CC1` the value was 1.98 µM; for `C=CCNC1=C(NCCN(CC)CC)C(=O)c2ccccc2C1=O`, 4.88 µM. With `O=C1C(NS(=O)(=O)c2ccc(Br)cc2)=C(N2CCOCC2)C(=O)c2ccccc21`, the AC50 was 14.4 µM.

Turning to `CN1CCN(C2=C(Nc3ccccc3)C(=O)c3ccccc3C2=O)CC1`, the AC50 was 7.78 µM.

`C=CCNC1=C(Nc2ccccc2)C(=O)c2ccccc2C1=O`: the AC50 is 15.4 µM. For `Cc1ccc(C(=O)NC2=C(c3ccccc3)C(=O)c3ccccc3C2=O)o1` the value was 3.23 µM; for `CCN1CCN(C2=C(NS(=O)(=O)c3cccs3)C(=O)c3ccccc3C2=O)CC1`, 2.96 µM. For `CCN1CCN(C2=C(NS(=O)(=O)c3ccc(Br)s3)C(=O)c3ccccc3C2=O)CC1` the value was 3.89 µM; for `NC1=C(c2ccccc2)C(=O)c2ccccc2C1=O`, 4.34 µM. Regarding `C=CCNC1=C(N(C)C(C)=O)C(=O)c2ccccc2C1=O`, the AC50 was 0.0923 µM. For `CN1CCN(C2=C(NC(=O)c3ccccc3)C(=O)c3ccccc3C2=O)CC1` the value was 1.04 µM; for `O=C(NC1=C(Cl)C(=O)c2ccccc2C1=O)c1ccccc1`, 0.806 µM; for `COc1ccc(C2=C(NC(C)=O)C(=O)c3ccccc3C2=O)cc1`, 4.84 µM. Turning to `O=C(NC1=C(c2ccc(OC(F)(F)F)cc2)C(=O)c2ccccc2C1=O)c1ccc(Br)cc1`, the AC50 was 25 µM. The value for `CC(=O)NC1=C(c2ccc(Cl)cc2)C(=O)c2ccccc2C1=O` was 3.45 µM; that for `O=C1C=C(NS(=O)(=O)c2cccs2)C(=O)c2ccccc21` was 1.71 µM.

Consider `O=C1C(NS(=O)(=O)c2ccccc2)=C(N2CCCCC2)C(=O)c2ccccc21`, for which the AC50 is 22.2 µM.

Regarding `C=CCNC1=C(N2CCOCC2)C(=O)c2ccccc2C1=O`, the AC50 is 2.54 µM. The value for `CC1CCN(CC(CS(=O)(=O)c2ccc([N+](=O)[O-])cc2)N2CCC(C)CC2)CC1` (stereo not drawn) was 2.71 µM; that for `O=C1C(NS(=O)(=O)c2ccc(Br)s2)=C(N2CCOCC2)C(=O)c2ccccc21` was 15 µM; that for `O=C1C(Nc2ccccc2)=C(N2CCSCC2)C(=O)c2ccccc21` was 9.7 µM.

For the compound `O=C1C(Nc2ccccc2)=C(NS(=O)(=O)c2ccccc2[N+](=O)[O-])C(=O)c2ccccc21`, the AC50 was 16.9 µM. For `NC1=CC(=O)c2ccccc2C1=O`, the AC50 was 1.06 µM. With `C=CCNC1=C(N2CCCCC2)C(=O)c2ccccc2C1=O`, the AC50 is 0.983 µM. For `O=C1C(NS(=O)(=O)c2cccs2)=C(N2CCOCC2)C(=O)c2ccccc21` the value was 12.4 µM; for `C[C@@H](NC1=C(Nc2ccccc2)C(=O)c2ccccc2C1=O)c1ccccc1`, 13.4 µM. `CCN1CCN(C2=C(Nc3ccccc3)C(=O)c3ccccc3C2=O)CC1`: the AC50 was 0.809 µM.

Consider `CCN1c2ccccc2NC2N=C(OC)C(c3ccccc3)C21` (stereo not drawn), for which the AC50 is 3.74 µM. The value for `CCN(CC)CCCNC1=C(N(C)C(C)=O)C(=O)c2ccccc2C1=O` was 0.305 µM; that for `CCN1CCN(C2=C(N(C)C(C)=O)C(=O)c3ccccc3C2=O)CC1` was 0.318 µM. The value for `CN1CCN(C2=C(NC(=O)c3ccc(Br)cc3)C(=O)c3ccccc3C2=O)CC1` was 1.14 µM. For `CCN(CC)CCCNC1=C(Nc2ccccc2)C(=O)c2ccccc2C1=O` the value was 2.17 µM. As for `Cc1nc2ccccc2n1/N=C/c1ccc([N+](=O)[O-])s1`, the AC50 was 4.34 µM. The value for `CC(=O)N(C)C1=C(N2CCCCC2)C(=O)c2ccccc2C1=O` was 0.796 µM; that for `COc1ccc(C(=O)NC2=C(c3ccc(OC(F)(F)F)cc3)C(=O)c3ccccc3C2=O)cc1` was 36.2 µM; that for `COc1ccc(C2=C(NC(=O)c3ccc(Cl)cc3)C(=O)c3ccccc3C2=O)cc1` was 15.3 µM. With `C=CCNC1=C(NCCCN(CC)CC)C(=O)c2ccccc2C1=O`, the AC50 was 4.6 µM. For `O=C(NC1=C(c2ccccc2)C(=O)c2ccccc2C1=O)c1ccccc1` the value was 6.93 µM. The value for `C=C1C(=O)OC2C1CC/C(C)=C\CCC1(C)OC21` (stereo not drawn) was 3.51 µM; that for `C=CCNC1=C(Cl)C(=O)c2ccccc2C1=O` was 0.799 µM and 1.88 µM. For `NC1=C(NC(=O)c2ccccc2)C(=O)c2ccccc2C1=O` the value was 4.08 µM; for `O=C(NC1=C(c2ccc(OC(F)(F)F)cc2)C(=O)c2ccccc2C1=O)c1ccccc1F`, 19.9 µM; for `O=C1C=C(NS(=O)(=O)c2ccc(Br)cc2)C(=O)c2ccccc21`, 9.16 µM.

In the case of `O=C(NC1=C(N2CCSCC2)C(=O)c2ccccc2C1=O)c1ccc(Br)cc1`, the AC50 is 10.1 µM. The value for `C=CCNC1=C(NC(=O)c2ccccc2)C(=O)c2ccccc2C1=O` was 26.5 µM; that for `C=CCNC1=C(N2CCN(C)CC2)C(=O)c2ccccc2C1=O` was 3.89 µM. For `COC1=C(Nc2ccccc2)C(=O)c2ccccc2C1=O` the value was 2.69 µM; for `COc1cccc(C2=C(NC(=O)c3ccccc3)C(=O)c3ccccc3C2=O)c1`, 16.6 µM; for `O=C(NC1=C(c2ccccc2)C(=O)c2ccccc2C1=O)c1ccc(Br)cc1`, 24.4 µM.

In the case of `O=C1C(Nc2ccccc2)=C(N2CCN(c3ccccc3)CC2)C(=O)c2ccccc21`, the AC50 is 12.1 µM. The value for `O=C(CNc1cccc2ccccc12)N/N=C/c1ccc([N+](=O)[O-])o1` was 3.64 µM; that for `COC1=C(NS(=O)(=O)c2ccc(Br)cc2)C(=O)c2ccccc2C1=O` was 7.22 µM. For `Cc1ccc(C(=O)NC2=C(c3ccc(OC(F)(F)F)cc3)C(=O)c3ccccc3C2=O)o1` the value was 13.4 µM; for `COc1ccc(C2=C(NC(=O)c3cccc(OC)c3)C(=O)c3ccccc3C2=O)cc1`, 6.98 µM; for `O=C(NC1=C(N2CCCCC2)C(=O)c2ccccc2C1=O)c1ccccc1`, 23.3 µM. For `O=C1C(Nc2ccccc2)=C(N2CCOCC2)C(=O)c2ccccc21` the value was 12.8 µM and 7.07 µM.

With `NC1=C(NS(=O)(=O)c2ccc(Br)s2)C(=O)c2ccccc2C1=O`, the AC50 was 17.5 µM. With `O=C1C(NS(=O)(=O)c2ccc(Br)cc2)=C(N2CCCCC2)C(=O)c2ccccc21`, the AC50 was 27.7 µM. For `O=C1C(Nc2ccccc2)=C(c2ccccc2)C(=O)c2ccccc21` the value was 4.49 µM; for `COc1ccc(C2=C(NC(=O)c3ccccc3OC)C(=O)c3ccccc3C2=O)cc1`, 23.7 µM; for `CN1CCN(C2=C(NS(=O)(=O)c3ccccc3)C(=O)c3ccccc3C2=O)CC1`, 1.09 µM. For `CCN1CCN(C2=C(NC(=O)c3ccc(Br)cc3)C(=O)c3ccccc3C2=O)CC1` the value was 0.845 µM.

Consider `COc1ccc(C(=O)NC2=C(c3ccc(OC)cc3)C(=O)c3ccccc3C2=O)cc1`, for which the AC50 was 7.11 µM.

For the compound `O=C1C(NS(=O)(=O)c2cccs2)=C(c2ccccc2)C(=O)c2ccccc21`, the AC50 is 10.5 µM. For `COc1ccc(C(=O)NC2=C(c3ccccc3)C(=O)c3ccccc3C2=O)cc1` the value was 14.4 µM; for `O=C(NC1=C(c2ccc(OC(F)(F)F)cc2)C(=O)c2ccccc2C1=O)c1ccccc1`, 18.9 µM.

As for `O=C1C=C(Nc2ccccc2)C(=O)c2ccccc21`, the AC50 is 4.02 µM and 5.21 µM.

Turning to `O=C(NC1=C(N2CCOCC2)C(=O)c2ccccc2C1=O)c1ccccc1`, the AC50 is 8.05 µM.

On to `C=CCNC1=C(N2CCN(CC)CC2)C(=O)c2ccccc2C1=O`, for which the AC50 was 4.47 µM. The value for `NC1=C(NS(=O)(=O)c2cccs2)C(=O)c2ccccc2C1=O` was 4.17 µM. Turning to `COc1ccc(C2=C(NC(=O)c3ccccc3Cl)C(=O)c3ccccc3C2=O)cc1`, the AC50 is 5.18 µM. For the compound `C=CCNC1=C(NS(=O)(=O)c2ccc(Br)cc2)C(=O)c2ccccc2C1=O`, the AC50 was 11.9 µM.

For the compound `O=C1C(NS(=O)(=O)c2ccc(Br)s2)=C(N2CCCCC2)C(=O)c2ccccc21`, the AC50 is 23.3 µM. In the case of `CNC1=CC(=O)c2ccccc2C1=O`, the AC50 was 9.17 µM.
